Reference: paper PMC11600170 (JACS Au, 2024)

Tests used:
[1] = tested on: MOLM13 cells; assay: RNA-seq with differential expression, KEGG enrichment and GSEA in MOLM13 cells; format: cell-based, human; details: 200 nM, 24 h, fold change ≥2 and adjusted p-value ≤0.05
[2] = tested on: MOLM13 cells; assay: Cell viability / antiproliferation assay in MOLM13 cells; format: cell-based, human; details: 72-h viability, CRBN WT and CRBN-null HEK293T and MOLM13 cells, 10 μM and 1 μM
Method in brief: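 Screening ran as a 72-h viability assay in CRBN wild-type and CRBN-null (knockout) HEK293T and MOLM13 cells. Lenalidomide and CC-885 served as controls. MOLM13 CRBN WT and KO cells were tested in biological triplicates, and the assay was repeated in three separate experiments.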

Structure (SMILES) | number of differentially expressed genes (DEGs) [1] | activity in CRBN-dependent proliferation screen [2]
CN1CCc2[nH]c(-c3ccnc(NC(=O)[C@@H](CC(F)F)c4ccc(F)cc4)c3)c(Nc3ccccc3)c2C1=O [BAY-204] | 5,020 genes | –
Cc1ccc(NC(=O)NCc2ccc3c(c2)CN(C2CCC(=O)NC2=O)C3=O)cc1Cl (stereo not drawn) [CC-885] | – | nonselective profile
Nc1cccc2c1CN(C1CCC(=O)NC1=O)C2=O (stereo not drawn) [lenalidomide] | – | minimal activity
